From ChEMBL document CHEMBL1287740, “Synthesis and bio-evaluation of alkylaminoaryl phenyl cyclopropyl methanones as antitubercular and antimalarial agents” (Bioorg Med Chem, 2010)
≈ marks a conversion by molar mass, not a printed value. Calls of active or inactive are those of the source. No cut-off for these calls is given here.

Columns and labels:
[1] = test system: Mycobacterium tuberculosis; experiment: Antimicrobial activity against Mycobacterium tuberculosis H37Rv after 30 days by agar microdilution method; assay type: functional
Summary of the method: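 Twofold dilutions of compound in DMSO incorporated into Middlebrook 7H10 medium with OADC supplement in slanted tubes, preincubated 37 °C for 24 h, then streaked with H37Rv harvested from L-J medium into 0.85% saline with 0.05% Tween-80 (5 × 10^5 bacilli per tube). Incubated at 37 °C; MIC = lowest concentration giving complete inhibition of colonies versus drug-free control.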

Plasmodium falciparum [2] = experiment: Antimalarial activity against Plasmodium falciparum 3D7 assessed as maturation of schizonts after 24 to 32 hrs by microdilution method; assay type: functional
Summary of the method: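 P. falciparum 3D7 (chloroquine sensitive); twofold serial dilutions in complete RPMI 1640 from 10 mg/ml DMSO stocks, parasitized RBCs added (final hematocrit 3–4%, 1.0–2.0% parasitaemia, >95% rings). Incubated 24–32 h at 37 °C with 5% CO2. Thin smears stained with 15% Giemsa; schizont maturation scored against controls to give MIC.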

Plasmodium falciparum [3] = experiment: Antimalarial activity against Plasmodium falciparum 3D7 assessed as radiolabeled hypoxanthine uptake after 48 hrs by scintillation counting; assay type: functional, organism-based; settings: 3D7, 48 h
Summary of the method: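 Chloroquine-sensitive P. falciparum 3D7 asynchronous culture at 0.5% parasitaemia and 1.5% hematocrit, exposed to compounds for 24 h at 37 °C in CO2. Radiolabelled hypoxanthine (0.5 µCi/well) then added and incubation continued 48 h. Cells harvested onto filter paper, and radioactivity counted by scintillation β-counter. IC50 derived from hypoxanthine uptake.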

[4] = Cytotoxicity against african green monkey Vero cells after 72 hrs; assay type: cell-based; settings: chlorocebus sabaeus
Summary of the method: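 Vero (C1008 monkey kidney) cells grown in MEM + 15% FBS, 5% CO2, 37 °C. Trypsinized cells at 1 × 10^5 cells/ml seeded and allowed to adhere overnight, then exposed to serial compound dilutions for 72 h. Resazurin added and fluorescence read after 4 h.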

[5] = Selectivity index, ratio of CC50 for african green monkey (Cercopithecus aethiops) Vero cells to IC50 for Plasmodium falciparum 3D7; assay type: functional
Summary of the method: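 Ratio of Vero CC50 (resazurin fluorescence after 72 h exposure) to P. falciparum 3D7 IC50 (radiolabelled hypoxanthine uptake; 24 h compound exposure, then 48 h with label).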

Mycolicibacterium aurum [6] = experiment: Inhibition of type II fatty acid biosynthesis pathway in Mycobacterium aurum at 25 uM after 12 hrs by lacZ reporter assay relative to untreated control; assay type: functional
Summary of the method: (§1)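 Recombinant M. aurum lacZ reporter strains (kasA promoter or hsp60 promoter) grown in Sauton's medium with kanamycin at 37 °C to 0.5 OD600, diluted to 0.04–0.05 OD, equilibrated 2 h, then treated 12 h at 37 °C (10, 25, 50, 75 µM). Cells sonicated in PBS pH 7.2 and protein normalized by Bradford. β-gal measured with ONPG (4 mg/ml), 30 min at 37 °C, stopped with Na2CO3, OD 410 nm. Triplicates, relative to untreated control.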

Mycolicibacterium aurum [7] = experiment: Inhibition of type II fatty acid biosynthesis pathway in Mycobacterium aurum at 50 uM after 12 hrs by lacZ reporter assay relative to untreated control; assay type: functional; summary of the method: as §1

Compound	MIC [1]	MIC (Plasmodium falciparum [2])	IC50 (Plasmodium falciparum [3])	CC50 at 72 h [4]	Ratio CC50/IC50 [5]	inhibition at 25 µM (Mycolicibacterium aurum [6])	inhibition at 50 µM (Mycolicibacterium aurum [7])	inhibition (Mycolicibacterium aurum [6])	inhibition (Mycolicibacterium aurum [7])
O=C(c1ccc(NCCn2ccnc2)cc1)C1CC1c1ccc(Cl)cc1 (configuration not stated)	6.25 µg/mL (≈ 17.1 µM)	0.062 µg/mL (≈ 0.169 µM)	0.035 µg/mL (≈ 0.0957 µM)	243 µg/mL (≈ 665 µM)	6948.57	48.6%	50.2%		
O=C(/C=C/c1ccc(Cl)cc1)c1ccc(N2CCCCC2)cc1	> 12.5 µg/mL	50 µg/mL (≈ 153 µM)	8.92 µg/mL (≈ 27.4 µM)	235 µg/mL (≈ 720 µM)	26.3				
O=C(c1ccc(NC2CCCCC2)cc1)C1CC1c1ccc(Cl)cc1 (configuration not stated)	> 12.5 µg/mL	10 µg/mL (≈ 28.3 µM)	0.75 µg/mL (≈ 2.12 µM)	196 µg/mL (≈ 554 µM)	261.57			inactive	inactive
CCCCN(CCCC)c1ccc(C(=O)C2CC2c2ccc(Cl)cc2)cc1 (configuration not stated)	12.5 µg/mL (≈ 32.6 µM)	10 µg/mL (≈ 26 µM)	0.73 µg/mL (≈ 1.9 µM)	431 µg/mL (≈ 1120 µM)	590.04	41.5%	37.5%		
CC(C)CCCC(C)Nc1ccc(C(=O)C2CC2c2ccc(Cl)cc2)cc1 (configuration not stated)	> 12.5 µg/mL					17.5%	27.4%		
O=C(/C=C/c1ccc(Cl)cc1)c1ccc(N2CCOCC2)cc1	6.25 µg/mL (≈ 19.1 µM)	50 µg/mL (≈ 153 µM)	4.86 µg/mL (≈ 14.8 µM)	35.6 µg/mL (≈ 109 µM)	7.33	47.1%	42.9%		
O=C(c1ccc(NCCn2cnc3ccccc32)cc1)C1CC1c1ccc(Cl)cc1 (configuration not stated)	12.5 µg/mL (≈ 30.1 µM)	2 µg/mL (≈ 4.81 µM)	0.74 µg/mL (≈ 1.78 µM)	285 µg/mL (≈ 686 µM)	385.45	1.03%	16.9%		
NNC(=O)c1ccncc1 [ISONIAZID]	0.025 µg/mL (≈ 0.182 µM)								
CCCCCCCCNc1ccc(C(=O)C2CC2c2ccc(Cl)cc2)cc1 (configuration not stated)	> 12.5 µg/mL	10 µg/mL (≈ 26 µM)	2.13 µg/mL (≈ 5.55 µM)	214 µg/mL (≈ 558 µM)	100.53	30.2%	23.9%		
CCCCCCCCCCCCCCCCNc1ccc(C(=O)C2CC2c2ccc(Cl)cc2)cc1 (configuration not stated)	Insoluble	50 µg/mL (≈ 101 µM)	4.57 µg/mL (≈ 9.21 µM)	410 µg/mL (≈ 826 µM)	89.68	36%	36.7%		
CCCCCCCNc1ccc(C(=O)C2CC2c2ccc(Cl)cc2)cc1 (configuration not stated)	> 12.5 µg/mL	0.3 µg/mL (≈ 0.811 µM)	0.08 µg/mL (≈ 0.216 µM)	398 µg/mL (≈ 1080 µM)	4975			inactive	inactive
CCN(CC)CCCC(C)Nc1ccnc2cc(Cl)ccc12 (configuration not stated) [CHLOROQUINE]		0.05 µg/mL (≈ 0.156 µM)							
CCCCNc1ccc(C(=O)C2CC2c2ccc(Cl)cc2)cc1 (configuration not stated)	12.5 µg/mL (≈ 38.1 µM)	0.6 µg/mL (≈ 1.83 µM)	0.33 µg/mL (≈ 1.01 µM)	316 µg/mL (≈ 965 µM)	958.69	39.5%	60.9%		
CN1CCN(c2ccc(C(=O)C3CC3c3ccc(Cl)cc3)cc2)CC1 (configuration not stated)	6.25 µg/mL (≈ 17.6 µM)	10 µg/mL (≈ 28.2 µM)	0.54 µg/mL (≈ 1.52 µM)	82.1 µg/mL (≈ 231 µM)	151.96		0.17%	inactive	
CN(C)c1ccc(C(=O)C2CC2c2ccc(Cl)cc2)cc1 (configuration not stated)	Insoluble	10 µg/mL (≈ 33.4 µM)	1.43 µg/mL (≈ 4.77 µM)	344 µg/mL (≈ 1150 µM)	240.4				
O=C(c1ccc(N2CCN(c3cccc(Cl)c3Cl)CC2)cc1)C1CC1c1ccc(Cl)cc1 (configuration not stated)	12.5 µg/mL (≈ 25.7 µM)	50 µg/mL (≈ 103 µM)	8.82 µg/mL (≈ 18.2 µM)	383 µg/mL (≈ 788 µM)	43.38	15.7%	31.8%		
O=C(c1ccc(NCCO)cc1)C1CC1c1ccc(Cl)cc1 (configuration not stated)	> 12.5 µg/mL	2 µg/mL (≈ 6.33 µM)	0.6 µg/mL (≈ 1.9 µM)	305 µg/mL (≈ 966 µM)	508.33				
O=C(/C=C/c1ccc(Cl)cc1)c1ccc(NCc2ccco2)cc1	12.5 µg/mL (≈ 37 µM)	10 µg/mL (≈ 29.6 µM)	0.76 µg/mL (≈ 2.25 µM)	404 µg/mL (≈ 1200 µM)	531.62				
O=C(c1ccc(NCCn2cncn2)cc1)C1CC1c1ccc(Cl)cc1 (configuration not stated)	12.5 µg/mL (≈ 34.1 µM)	10 µg/mL (≈ 27.3 µM)	3.41 µg/mL (≈ 9.3 µM)	39.9 µg/mL (≈ 109 µM)	11.7	17.9%	30.1%		
COc1ccc(CNc2ccc(C(=O)C3CC3c3ccc(Cl)cc3)cc2)cc1OC (configuration not stated)	> 12.5 µg/mL	10 µg/mL (≈ 23.7 µM)	8 µg/mL (≈ 19 µM)	422 µg/mL (≈ 1000 µM)	52.73				
CCCCCCCC/C=C\CCCCCCCCNc1ccc(C(=O)C2CC2c2ccc(Cl)cc2)cc1 (configuration not stated)	12.5 µg/mL (≈ 23.9 µM)	> 50 µg/mL	75.1 µg/mL (≈ 144 µM)	393 µg/mL (≈ 753 µM)	5.24				
CCCCCCCNc1ccc(C(=O)C2CC2c2ccc(OC)c(OC)c2)cc1 (configuration not stated)	> 12.5 µg/mL	10 µg/mL (≈ 25.3 µM)	2.24 µg/mL (≈ 5.66 µM)	273 µg/mL (≈ 689 µM)	121.67				
O=C(c1ccc(N2CCOCC2)cc1)C1CC1c1ccc(Cl)cc1 (configuration not stated)	> 12.5 µg/mL	10 µg/mL (≈ 29.3 µM)	3.02 µg/mL (≈ 8.83 µM)	453 µg/mL (≈ 1320 µM)	149.92	29.8%	3.81%		
O=C(c1ccc(NCc2ccco2)cc1)C1CC1c1ccc(Cl)cc1 (configuration not stated)	3.12 µg/mL (≈ 8.87 µM)	10 µg/mL (≈ 28.4 µM)	1.71 µg/mL (≈ 4.86 µM)	256 µg/mL (≈ 727 µM)	149.64	16.5%	27.4%		
O=C(c1ccc(N2CCCC2)cc1)C1CC1c1ccc(Cl)cc1 (configuration not stated)	12.5 µg/mL (≈ 38.4 µM)	> 50 µg/mL	9.75 µg/mL (≈ 29.9 µM)	431 µg/mL (≈ 1320 µM)	44.26				
CCCCCCCCCCCCNc1ccc(C(=O)C2CC2c2ccc(Cl)cc2)cc1 (configuration not stated)	Insoluble	> 50 µg/mL	10.4 µg/mL (≈ 23.6 µM)	386 µg/mL (≈ 876 µM)	37.08	27%	32.7%		
COc1ccc(C2CC2C(=O)c2ccc(N3CCN(C)CC3)cc2)cc1OC (configuration not stated)	> 12.5 µg/mL	50 µg/mL (≈ 131 µM)	2.09 µg/mL (≈ 5.49 µM)	77.8 µg/mL (≈ 205 µM)	37.23				
CN1CCN(c2ccc(C(=O)/C=C/c3ccc(Cl)cc3)cc2)CC1	3.12 µg/mL (≈ 9.15 µM)	50 µg/mL (≈ 147 µM)	11.8 µg/mL (≈ 34.6 µM)	102 µg/mL (≈ 301 µM)	8.69	13.6%	14.7%		
O=C(c1ccc(N2CCCCC2)cc1)C1CC1c1ccc(Cl)cc1 (configuration not stated)	> 12.5 µg/mL	10 µg/mL (≈ 29.4 µM)	6.05 µg/mL (≈ 17.8 µM)	284 µg/mL (≈ 836 µM)	46.99				
